Measurements reported in ChEMBL document CHEMBL1142711 (J Med Chem, 2005).

Tests used:
[1] = molecular target: T1, Kappa-type opioid receptor (Homo sapiens, UniProt P41145); test: Stimulation of [35S]-GTP-gamma S binding to Opioid receptor kappa 1 expressed in […] cells; type: functional, cell-based
[2] = molecular target: T1, Kappa-type opioid receptor; test: Antagonistic activity against human opioid receptor kappa 1 expressed in CHO cells in [35S]GTP gamma S assay; type: functional, cell-based
Summary of the method: (§1)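 Antagonism in [35S]GTPγS binding on membranes: rat MOR/DOR in C6 cells, human KOR in CHO cells. Agonist dose-response curves run with and without test ligand: DAMGO (MOR), SNC80 (DOR), U69593 (KOR). Ke = [antagonist]/(dose-ratio − 1), ± SEM. Three separate experiments.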

Mus musculus [3] = test: In vivo effective concentration for agonist activity in mouse tail withdrawal assay for antinociception after 3h of pre treatment with U-69,593 sc administration (10 mg/kg); type: functional, organism-based
Summary of the method: (§2)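 Mouse warm-water tail withdrawal, water at 50 °C. Agonist U69593 given sc, and its dose-response EC50 (mg/kg) determined. Pretreatment 1, 3, 18, 24 or 48 h before, sc at 10 or 32 mg/kg; or icv 10 nmol at 1, 24, 48 or 168 h before. Vehicle control at −1 h. Fold shift and its significance reported.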

[4] = molecular target: T2, Delta-type opioid receptor (Rattus norvegicus, UniProt P33533); test: Inhibition of [3H]diprenorphine binding to rat Opioid receptor delta 1 expressed in C6 cells; type: cell-based
T2 sequence (P33533 whole entry): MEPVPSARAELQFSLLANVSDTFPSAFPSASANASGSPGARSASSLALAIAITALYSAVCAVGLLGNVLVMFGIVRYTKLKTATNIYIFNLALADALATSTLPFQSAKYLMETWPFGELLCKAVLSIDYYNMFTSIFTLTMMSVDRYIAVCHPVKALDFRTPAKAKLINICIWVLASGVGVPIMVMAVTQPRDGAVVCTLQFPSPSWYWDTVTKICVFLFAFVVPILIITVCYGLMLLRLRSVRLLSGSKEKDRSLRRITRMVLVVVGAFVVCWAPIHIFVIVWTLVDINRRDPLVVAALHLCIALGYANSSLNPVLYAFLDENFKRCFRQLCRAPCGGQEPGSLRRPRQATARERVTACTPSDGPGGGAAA
Summary of the method: (§3)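 Competition binding with [3H]diprenorphine on rat MOR or DOR expressed in C6 cells and human KOR in CHO cells. Mean of three experiments, each in duplicate.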

[5] = molecular target: Mu-type opioid receptor (Rattus norvegicus) (UniProt P33535); test: Stimulation of [35S]-GTP-gamma S binding to Opioid receptor mu 1 expressed in C6 cells; type: functional, cell-based
Mu-type opioid receptor (Rattus norvegicus), sequence (P33535 whole entry): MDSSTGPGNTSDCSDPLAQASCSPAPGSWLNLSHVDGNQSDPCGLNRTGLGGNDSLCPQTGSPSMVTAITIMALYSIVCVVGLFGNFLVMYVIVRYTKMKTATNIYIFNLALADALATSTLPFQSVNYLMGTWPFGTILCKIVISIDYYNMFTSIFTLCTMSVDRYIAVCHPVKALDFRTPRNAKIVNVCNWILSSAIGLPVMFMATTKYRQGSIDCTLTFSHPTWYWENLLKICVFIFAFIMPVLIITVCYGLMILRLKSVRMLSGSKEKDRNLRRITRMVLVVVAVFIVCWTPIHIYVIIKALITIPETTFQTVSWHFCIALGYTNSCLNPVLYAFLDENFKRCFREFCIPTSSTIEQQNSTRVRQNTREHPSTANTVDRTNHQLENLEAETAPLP

Mu-type opioid receptor [6] = molecular target: T3, Mu-type opioid receptor (Rattus norvegicus, UniProt P33535); test: Agonist activity against rat Opioid receptor mu 1 expressed in C6 cells in [35S]-GTP-gamma S binding assay; type: functional, cell-based
T3 sequence (P33535 whole entry): as above

Mus musculus [7] = test: In vivo effective concentration for agonist activity in mouse tail withdrawal assay for antinociception after 48 hr of pre treatment with U-69,593 sc administration (10 mg/kg); type: functional, organism-based; summary of the method: as §2
Mus musculus [8] = test: In vivo effective concentration for agonist activity in mouse tail withdrawal assay for antinociception after 24 hr of pre treatment with U-69,593 sc administration (10 mg/kg); type: functional, organism-based; summary of the method: as §2
Mus musculus [9] = test: In vivo effective concentration for agonist activity in mouse tail withdrawal assay for antinociception after 24 hr of pre treatment with U-69,593 sc administration (32 mg/kg); type: functional, organism-based; summary of the method: as §2
[10] = molecular target: Delta-type opioid receptor (Rattus norvegicus) (UniProt P33533); test: Antagonistic activity against rat opioid receptor delta 1 expressed in C6 cells in [35S]GTP gamma S assay; type: functional, cell-based; summary of the method: as §1
Delta-type opioid receptor (Rattus norvegicus), sequence (P33533 whole entry): as the sequence (P33533 whole entry) above

[11] = Relative binding affinity for rat Opioid receptor mu 1 and human Opioid receptor kappa 1
Mu-type opioid receptor [12] = molecular target: T3, Mu-type opioid receptor; test: Inhibition of [3H]diprenorphine binding to rat Opioid receptor mu 1 expressed in C6 cells; type: cell-based; summary of the method: as §3
[13] = molecular target: Mu-type opioid receptor (Rattus norvegicus) (UniProt P33535); test: Antagonistic activity against rat opioid receptor mu 1 expressed in C6 cells in [35S]GTP gamma S assay; type: functional, cell-based; summary of the method: as §1
[14] = molecular target: T2, Delta-type opioid receptor; test: Agonist activity against Opioid receptor delta 1 expressed in C6 cells in [35S]-GTP-gamma S assay; No stimulation up to 10000 nM; type: functional, cell-based
[15] = Relative binding affinity for rat Opioid receptor delta 1 and human Opioid receptor kappa 1
Mus musculus [16] = test: In vivo effective concentration for agonist activity in mouse tail withdrawal assay for antinociception after 1 hr of pre treatment with U-69,593 sc administration (10 mg/kg); type: functional, organism-based; summary of the method: as §2
Mus musculus [17] = test: In vivo effective concentration for agonist activity in mouse tail withdrawal assay for antinociception after 24 hr of pre treatment with U-69,593 icv administration (10 nmol); type: functional, organism-based; summary of the method: as §2
Mus musculus [18] = test: In vivo effective concentration for agonist activity in mouse tail withdrawal assay for antinociception after 168h of pre treatment with U-69,593 icv administration (10 nmol); type: functional, organism-based; summary of the method: as §2
[19] = molecular target: T1, Kappa-type opioid receptor; test: Agonist activity against human Opioid receptor kappa 1 expressed in CHO cells in [35S]-GTP-gamma S binding assay; type: functional, cell-based
Mus musculus [20] = test: In vivo effective concentration for agonist activity in mouse tail withdrawal assay for antinociception after 1 hr of pre treatment with U-69,593 icv administration (10 nmol); type: functional, organism-based; summary of the method: as §2
[21] = molecular target: T1, Kappa-type opioid receptor; test: Inhibition of [3H]diprenorphine binding to human opioid receptor kappa 1 expressed in CHO cells; type: cell-based; summary of the method: as §3
Mus musculus [22] = test: In vivo effective concentration for agonist activity in mouse tail withdrawal assay for antinociception after 18 h of pre treatment with U-69,593 sc administration (10 mg/kg); type: functional, organism-based; summary of the method: as §2
Mus musculus [23] = test: In vivo effective concentration for agonist activity in mouse tail withdrawal assay for antinociception after 48 hr of pre treatment with U-69,593 icv administration (10 nmol); type: functional, organism-based; summary of the method: as §2
[24] = molecular target: T1, Kappa-type opioid receptor; test: Agonist activity against Opioid receptor kappa 1 expressed in CHO cells in [35S]-GTP-gamma S assay; No stimulation up to 10000 nM; type: functional, cell-based
Mu-type opioid receptor [25] = molecular target: T3, Mu-type opioid receptor; test: Agonist activity against Opioid receptor mu 1 expressed in C6 cells in [35S]-GTP-gamma S assay; No stimulation up to 10000 nM; type: functional, cell-based

T1 sequence (P41145 whole entry): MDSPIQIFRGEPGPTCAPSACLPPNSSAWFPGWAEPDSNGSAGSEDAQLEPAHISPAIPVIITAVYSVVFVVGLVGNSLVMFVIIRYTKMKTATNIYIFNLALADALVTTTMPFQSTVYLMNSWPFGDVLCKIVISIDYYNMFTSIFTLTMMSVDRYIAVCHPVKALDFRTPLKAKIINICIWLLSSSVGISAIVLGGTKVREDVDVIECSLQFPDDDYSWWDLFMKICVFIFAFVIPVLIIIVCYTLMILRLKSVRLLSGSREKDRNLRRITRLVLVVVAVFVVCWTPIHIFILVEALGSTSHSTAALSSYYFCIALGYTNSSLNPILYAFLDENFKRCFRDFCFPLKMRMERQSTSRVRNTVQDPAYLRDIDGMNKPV

Compound	Ke [2] [nM]	Ki [4] [nM]	Stimulation [5] [%]	EC50 (Mu-type opioid receptor [6]) [nM]	EC50 (Mus musculus [9])	Ke [10] [nM]	Ratio [11]	Ki (Mu-type opioid receptor [12]) [nM]	Ke [13] [nM]	EC50 [14]	Ratio [15]	EC50 (Mus musculus [17])	Ki [21] [nM]	EC50 [24]	also measured
Oc1ccc2c3c1O[C@H]1c4c(c5c(n4Cc4ccccc4)[C@@H]4Oc6c(O)ccc7c6[C@@]46CCN(CC4CC4)[C@H](C7)[C@]6(O)C5)C[C@@]4(O)[C@@H](C2)N(CC2CC2)CC[C@]314	0.26	8.6	38	187	5.7 mh/kg	13.3	14	10	25.5	Not Active	12	26.3 mh/kg	0.7	–	Stimulation [1]: 29%; EC50 (Mus musculus [3]): 2.1 mg/kg; EC50 (Mus musculus [7]): 9.9 mh/kg; EC50 (Mus musculus [8]): 4.4 mg/kg; EC50 (Mus musculus [16]): 2 mg/kg; EC50 (Mus musculus [18]): 37 mh/kg; EC50 [19]: 1910 nM; EC50 (Mus musculus [20]): 49.1 mh/kg; EC50 (Mus musculus [22]): 9 mg/kg; EC50 (Mus musculus [23]): 74.2 mh/kg
CN1CC[C@]23c4c5ccc(O)c4O[C@H]2c2[nH]c4c(c2C[C@@]3(O)[C@H]1C5)C[C@@]1(O)[C@H]2Cc3ccc(O)c5c3[C@@]1(CCN2C)[C@H]4O5	27	98.2	66	1390	–	–	8	63.6	–	Not Active	13	–	7.7	Not Active	–
Oc1ccc2c3c1O[C@H]1c4[nH]c5c(c4C[C@@]4(O)[C@@H](C2)N(CC2CC2)CC[C@]314)C[C@@]1(O)[C@H]2Cc3ccc(O)c4c3[C@@]1(CCN2CC1CC1)[C@H]5O4 [NORBINALTORPHIMINE]	0.11	5.8	–	–	22.7 mg/kg	5.17	–	–	2.38	Not Active	–	31.8 mg/kg	–	Not Active	EC50 (Mu-type opioid receptor [25]): Not Active
C[C@H]1c2c(c3c(n2Cc2ccccc2)[C@@H]2Oc4c(O)ccc5c4[C@@]24CCN(C)[C@H](C5)[C@]4(O)C3)CC2(O)[C@H]3Cc4ccc(O)c(O)c4[C@@]12CCN3C (stereo partly specified)	311	–	54	–	–	–	0.3	–	–	–	8	–	–	–	–
